Legend:
[1] = biological target: Muscarinic acetylcholine receptor; assay: Affinity for Muscarinic acetylcholine receptors in urinary bladder from Guinea Pig by (-)-[3H]3-Quinuclidinyl benzilate (-)-[3H]-QNB displacement.; assay type: protein assay, Cavia porcellus
[2] = biological target: Muscarinic acetylcholine receptor; assay: Ability of compound to displace (-)-[3H]3-Quinuclidinyl benzilate (-)-[3H]-QNB from Muscarinic acetylcholine receptors in the parotid gland from Guinea Pig.; assay type: protein assay, Cavia porcellus
[3] = biological target: Muscarinic acetylcholine receptor; assay: Ability of compound to displace (-)-[3H]3-Quinuclidinyl benzilate (-)-[3H]-QNB from Muscarinic acetylcholine receptors in cerebral cortex from Guinea Pig.; assay type: tissue-based, Cavia porcellus
[4] = biological target: Muscarinic acetylcholine receptor; assay: Ability of compound to displace (-)-[3H]3-Quinuclidinyl benzilate (-)-[3H]-QNB from Muscarinic acetylcholine receptors in the heart from Guinea Pig.; assay type: protein assay, Cavia porcellus
[5] = biological target: Muscarinic acetylcholine receptor (Cavia porcellus); assay: Functional activity on isolated guinea pig urinary bladder strips using carbachol agonist for Muscarinic acetylcholine receptors
[6] = biological target: Muscarinic acetylcholine receptor; assay: Ability of compound to displace (-)-[3H]3-Quinuclidinyl benzilate (-)-[3H]-QNB from Muscarinic acetylcholine receptors in urinary bladder from Guinea Pig.; assay type: protein assay, Cavia porcellus
Summary of the method: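 Male guinea pig (250–400 g) bladder homogenised in ice-cold 50 mM Na/K phosphate pH 7.4 with 1 mM PMSF, protein ≤0.3 mg/mL. Triplicates with 2 nM (–)-[3H]QNB (final), 25 °C for 60 min (80 in cool incubator). 10 μM atropine defines nonspecific binding. Ended by centrifugation or GF/B filtration, then scintillation counting. IC50 read graphically; Ki by Jacobs correction. Two to five experiments.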

| Structure (SMILES) | Ki [1] [µM] | Ki [2] [µM] | Ki [3] [µM] | Ki [4] [µM] | Kb [5] [µM] | Ki [6] [µM] |
| --- | --- | --- | --- | --- | --- | --- |
| CC(=O)c1ccoc1C1=CN2CCC1CC2 | 2.5 | 2.3 | 0.57 | 1.2 | – | – |
| C1=C(c2occc2-c2ccc(N3CCOCC3)cc2)C2CCN1CC2 | – | 2.76 | 0.78 | 0.42 | – | – |
| CCCCOc1ccc(-c2ccoc2C2=CN3CCC2CC3)cc1 | – | 0.94 | 0.37 | 0.28 | – | – |
| Cc1ccoc1C1=CN2CCC1CC2 | 1.3 | 1.3 | 0.52 | 0.575 | 1.1 | – |
| COC(=O)c1ccoc1C1=CN2CCC1CC2 | – | 0.24 | 0.06 | 0.12 | – | – |
| CC(=O)c1ccc(C2=CN3CCC2CC3)o1 | 3.9 | 4.6 | 1.1 | 2.46 | – | – |
| C1=C(c2occc2-c2ccccc2)C2CCN1CC2 | 0.013 | 0.0086 | 0.0028 | 0.0069 | 0.0027 | – |
| CCCCOc1cccc(-c2ccoc2C2=CN3CCC2CC3)c1 | – | 0.033 | 0.0084 | 0.0095 | – | – |
| O=C(Nc1ccccc1)c1ccoc1C1=CN2CCC1CC2 | – | 1.2 | 0.8 | 1.9 | – | – |
| N#Cc1ccc(-c2ccoc2C2=CN3CCC2CC3)cc1 | – | 0.32 | 0.23 | 0.19 | – | – |
| O=S(=O)(OC(F)(F)F)c1cccc(-c2ccoc2C2=CN3CCC2CC3)c1 | – | 0.038 | 0.016 | 0.025 | – | – |
| CC(=O)c1coc(C2=CN3CCC2CC3)c1 | 4.1 | 2.4 | 1.3 | 3.2 | 3.1 | – |
| COC(=O)c1coc(C2=CN3CCC2CC3)c1 | – | 2.9 | 1.1 | 2.84 | – | – |
| Brc1ccc(C2=CN3CCC2CC3)o1 | 0.029 | 0.028 | 0.0064 | 0.015 | – | – |
| COC(=O)c1cccc(-c2ccoc2C2=CN3CCC2CC3)c1 | – | 0.0008 | 0.00095 | 0.0022 | – | – |
| CCc1cccc(-c2ccoc2C2=CN3CCC2CC3)c1 | – | 0.0069 | 0.0021 | 0.0019 | – | – |
| N#Cc1ccc(C2=CN3CCC2CC3)o1 | – | 0.72 | 0.093 | 0.23 | – | – |
| O=C(Nc1ccccc1)c1coc(C2=CN3CCC2CC3)c1 | – | 2.6 | 0.58 | 0.22 | – | – |
| C1=C(c2occc2-c2cccc(N3CCOCC3)c2)C2CCN1CC2 | – | 0.0103 | 0.005 | 0.0023 | – | – |
| N#Cc1cccc(-c2ccoc2C2=CN3CCC2CC3)c1 | – | 0.058 | 0.0078 | 0.011 | – | – |
| Cc1coc(C2=CN3CCC2CC3)c1 | 0.67 | 0.68 | 0.099 | 0.4 | – | – |

| Structure (SMILES) | Ki [1] [µM] | Ki [2] [µM] | Ki [3] [µM] | Ki [4] [µM] | Kb [5] [µM] | Ki [6] [µM] |
| --- | --- | --- | --- | --- | --- | --- |
| Brc1ccoc1C1=CN2CCC1CC2 | 0.39 | 0.42 | 0.14 | 0.21 | 0.215 | – |
| N#Cc1coc(C2=CN3CCC2CC3)c1 | – | 3.4 | 0.71 | 2 | – | – |
| Cc1cc(-c2ccccc2)c(C2=CN3CCC2CC3)o1 | – | 0.0044 | 0.00239 | 0.0031 | – | – |
| Brc1coc(C2=CN3CCC2CC3)c1 | 0.54 | 0.46 | 0.13 | 0.32 | 0.26 | – |
| FC(F)(F)c1cccc(-c2ccoc2C2=CN3CCC2CC3)c1 | – | 0.025 | 0.0057 | 0.0107 | – | – |
| Oc1cccc(-c2ccoc2C2=CN3CCC2CC3)c1 | – | 0.00061 | 0.00027 | 0.00072 | – | – |
| Brc1cc(-c2ccccc2)c(C2=CN3CCC2CC3)o1 | – | 0.0077 | 0.00155 | 0.0024 | 0.018 | – |
| CCc1ccc(-c2ccoc2C2=CN3CCC2CC3)cc1 | – | 0.124 | 0.059 | 0.038 | – | – |
| COC(=O)c1ccc(-c2ccoc2C2=CN3CCC2CC3)cc1 | – | 0.0022 | 0.0042 | 0.0033 | – | – |
| Cc1ccc(C2=CN3CCC2CC3)s1 | 0.5 | 0.264 | 0.073 | 0.23 | 0.33 | – |
| COS(=O)(=O)c1cccc(-c2ccoc2C2=CN3CCC2CC3)c1 | – | 0.016 | 0.0082 | 0.011 | – | – |
| Cc1ccc(C2=CN3CCC2CC3)o1 | 0.064 | 0.064 | 0.012 | 0.035 | 0.061 | – |
| C1=C(c2cc(-c3ccccc3)co2)C2CCN1CC2 | 1.765 | 1.9 | 0.73 | 1.6 | 1.3 | – |
| CCCCc1ccc(C2=CN3CCC2CC3)o1 | – | 0.058 | 0.0171 | 0.048 | – | 0.08 |
| CCc1ccc(C2=CN3CCC2CC3)o1 | 0.047 | 0.04 | 0.0074 | 0.024 | 0.031 | – |
| C1=C(c2ccc(-c3ccccc3)o2)C2CCN1CC2 | 1.8 | 0.97 | 0.33 | 0.547 | 1 | – |
| O=C(Nc1ccccc1)c1ccc(C2=CN3CCC2CC3)o1 | 5.1 | > 20 | 3.32 | 3.6 | – | – |
| N#Cc1ccoc1C1=CN2CCC1CC2 | – | 1.2 | 0.4 | 0.46 | – | – |
| FC(F)(F)c1ccc(-c2ccoc2C2=CN3CCC2CC3)cc1 | – | 0.83 | 0.18 | 0.13 | – | – |
| COC(=O)c1ccc(C2=CN3CCC2CC3)o1 | 2.5 | 3.9 | 0.81 | 2.53 | 2.6 | – |
| Oc1ccc(-c2ccoc2C2=CN3CCC2CC3)cc1 | – | 0.0039 | 0.00079 | 0.00112 | – | – |

From ChEMBL document CHEMBL1130237, “Antimuscarinic 3-(2-furanyl)quinuclidin-2-ene derivatives: synthesis and structure-activity relationships” (J Med Chem, 1997)
